From ChEMBL document CHEMBL3414513, “Synthesis and biological evaluation of betulonic acid derivatives as antitumor agents” (Eur J Med Chem, 2015) come the findings set out here.

Common to all, as to type: functional, cell-based
A short description of assay [1]: (§1) Cytotoxicity against human PC3 cells after 72 hrs by MTT assay. The conditions noted are these: PC-3, 72 h. In outline:
(§2)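 Cells trypsinized at 80-90% confluence, seeded at 2×10^3/well overnight, then given compounds (DMSO stocks diluted in medium) at various concentrations for 72 h at 37 °C. Controls: 0.1% DMSO negative, adriamycin positive. MTT (5 mg/ml) added for 4 h, formazan dissolved in SDS 12 h, A595 read. IC50 from dose-response curves.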

The subject of assay [2] is PC-3. The assay is described as §1. A digest of the protocol: as §2
Assay [3] has as its system Bcap37. Description: Cytotoxicity against human Bcap37 cells after 72 hrs by MTT assay. Conditions: for IC50: Bcap37, 72 h. A digest of the protocol: (§3)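 Cancer lines grown in RPMI 1640 with 10% heat-inactivated FBS, 37 °C, 5% CO2. Cells trypsinized at 80-90% confluence, seeded at 2×10^3/well overnight, then given compounds (DMSO stocks diluted in medium) at various concentrations for 72 h at 37 °C. Controls: 0.1% DMSO negative, adriamycin positive. MTT (5 mg/ml) added for 4 h, formazan dissolved in SDS 12 h, A595 read. IC50 from dose-response curves.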

The subject of assay [4] is MCF7. Nature of the assay: Cytotoxicity against human MCF7 cells after 72 hrs by MTT assay. Conditions: for IC50: MCF7, 72 h. In outline:
as §3

Assay [5] deals with MGC-803. Nature of the assay: Cytotoxicity against human MGC803 cells after 72 hrs by MTT assay. Conditions: for IC50: MGC-803, 72 h. In outline:
as §3

Assay [6] concerns A-375. Nature of the assay: Cytotoxicity against human A375 cells after 72 hrs by MTT assay. Conditions: for IC50: A-375, 72 h. In outline: as §3

Bounds are passed on as bounds.

Turning to `C=C(C)[C@@H]1CC[C@]2(C(=O)OCCN3CCN(C(=O)c4cccc(F)c4)CC3)CC[C@]3(C)[C@H](CC[C@@H]4[C@@]5(C)CCC(=O)C(C)(C)[C@@H]5CC[C@]43C)[C@@H]12`, the IC50 came to 6.8 µM in assay [1]; 6.4 µM in assay [3]; 5.4 µM in assay [4]; 4.9 µM in assay [5]; 7.6 µM in assay [6]. Moreover, the Activity entry in assay [2], in assay [3], in assay [4], in assay [5] and in assay [6] was “Dose-dependent effect” in each case.

Consider `C=C(C)[C@@H]1CC[C@]2(C(=O)OCCCBr)CC[C@]3(C)[C@H](CC[C@@H]4[C@@]5(C)CCC(=O)C(C)(C)[C@@H]5CC[C@]43C)[C@@H]12`, for which the half-inhibitory concentration (IC50) in assay [1], in assay [3], in assay [4], in assay [5] and in assay [6] was greater than 20 µM each time. For the same compound, the Activity result in assay [2], in assay [3], in assay [4], in assay [5] and in assay [6] was “Dose-dependent effect” in each case.

In the case of `COc1cccc2c1C(=O)c1c(O)c3c(c(O)c1C2=O)C[C@@](O)(C(=O)CO)C[C@@H]3O[C@H]1C[C@H](N)[C@H](O)[C@H](C)O1` [DOXORUBICIN], the Activity result in assay [2], in assay [3], in assay [5] and in assay [6] was “Dose-dependent effect” each time. The results for the IC50 in assay [3], in assay [4] and in assay [6] were 1.2 µM, 1.35 µM and 1 µM, respectively.

Regarding `C=C(C)[C@@H]1CC[C@]2(C(=O)OCCN3CCN(C(=O)c4c(F)cccc4Cl)CC3)CC[C@]3(C)[C@H](CC[C@@H]4[C@@]5(C)CCC(=O)C(C)(C)[C@@H]5CC[C@]43C)[C@@H]12`, the IC50 in assay [1] was found to be 9.3 µM; in assay [3], 7.5 µM; in assay [4], 8.1 µM; in assay [5], 5.3 µM; in assay [6], 8.4 µM. Moreover, the Activity result in assay [2], in assay [3], in assay [4], in assay [5] and in assay [6] was “Dose-dependent effect” throughout.

With `C=C(C)[C@@H]1CC[C@]2(C(=O)OCCCCN3CCOCC3)CC[C@]3(C)[C@H](CC[C@@H]4[C@@]5(C)CCC(=O)C(C)(C)[C@@H]5CC[C@]43C)[C@@H]12`, the IC50 in assay [1] came to 7.2 µM; in assay [3], 5.2 µM; in assay [4] it was 8.5 µM; in assay [5], 5.6 µM; in assay [6], 6.8 µM. In addition, the Activity result in assay [2], in assay [3], in assay [4], in assay [5] and in assay [6] was “Dose-dependent effect” each time.

On to `C=C(C)[C@@H]1CC[C@]2(C(=O)OCCN3CCOCC3)CC[C@]3(C)[C@H](CC[C@@H]4[C@@]5(C)CCC(=O)C(C)(C)[C@@H]5CC[C@]43C)[C@@H]12`, for which the half-maximal inhibitory concentration (IC50) worked out at 11.3 µM in assay [1]; 8.8 µM in assay [3]; 10.1 µM in assay [4]; 9.4 µM in assay [5]; 10.5 µM in assay [6]. The Activity entry in assay [2], in assay [3], in assay [4], in assay [5] and in assay [6] was “Dose-dependent effect” in each case.

Take `C=C(C)[C@@H]1CC[C@]2(C(=O)OCCCN3CCCCC3)CC[C@]3(C)[C@H](CC[C@@H]4[C@@]5(C)CCC(=O)C(C)(C)[C@@H]5CC[C@]43C)[C@@H]12`: the IC50 in assay [1] turned out to be 5.7 µM; in assay [3], 9.5 µM; in assay [4] it was 6.6 µM; in assay [5], 6.3 µM; in assay [6], 9.5 µM. Also, the Activity entry in assay [2], in assay [3], in assay [4], in assay [5] and in assay [6] was “Dose-dependent effect” each time.

Turning to `C=C(C)[C@@H]1CC[C@]2(C(=O)OCCCCBr)CC[C@]3(C)[C@H](CC[C@@H]4[C@@]5(C)CCC(=O)C(C)(C)[C@@H]5CC[C@]43C)[C@@H]12`, the concentration for half-maximal inhibition (IC50) in assay [1], in assay [3], in assay [4], in assay [5] and in assay [6] was greater than 20 µM each time. Further, the Activity entry in assay [2], in assay [3], in assay [4], in assay [5] and in assay [6] was “Dose-dependent effect” throughout.

With `C=C(C)[C@@H]1CC[C@]2(C(=O)OCCN3CCN(C(=O)/C=C/c4ccccc4)CC3)CC[C@]3(C)[C@H](CC[C@@H]4[C@@]5(C)CCC(=O)C(C)(C)[C@@H]5CC[C@]43C)[C@@H]12`, the IC50 in assay [1] is 11 µM; in assay [3], 9.4 µM; in assay [4], 7.3 µM; in assay [5], 13.4 µM; in assay [6], 9.3 µM. In addition, the Activity entry in assay [2], in assay [3], in assay [4], in assay [5] and in assay [6] was “Dose-dependent effect” each time.

`C=C(C)[C@@H]1CC[C@]2(C(=O)OCCN(CC)CC)CC[C@]3(C)[C@H](CC[C@@H]4[C@@]5(C)CCC(=O)C(C)(C)[C@@H]5CC[C@]43C)[C@@H]12`: the half-maximal inhibitory concentration (IC50) in assay [1] came to 10.1 µM; in assay [3] it was 15.6 µM; in assay [4], 12.8 µM; in assay [5], 11.7 µM; in assay [6], 14.3 µM. Further, the Activity entry in assay [2], in assay [3], in assay [4], in assay [5] and in assay [6] was “Dose-dependent effect” throughout.

On to `C=C(C)[C@@H]1CC[C@]2(C(=O)OCCCN3CCOCC3)CC[C@]3(C)[C@H](CC[C@@H]4[C@@]5(C)CCC(=O)C(C)(C)[C@@H]5CC[C@]43C)[C@@H]12`, for which the IC50 in assay [1] was found to be 6.6 µM; in assay [3], 7.2 µM; in assay [4] it was 9.3 µM; in assay [5], 5.6 µM; in assay [6], 8.6 µM. For the same compound, the Activity result in assay [2], in assay [3], in assay [4], in assay [5] and in assay [6] was “Dose-dependent effect” in each case.
